Test results taken from ChEMBL document CHEMBL1142419, “Antimycobacterial activities of novel 2-(sub)-3-fluoro/nitro-5,12-dihydro-5-oxobenzothiazolo[3,2-a]quinoline-6-carboxylic acid” (Bioorg Med Chem, 2008).
Values after ≈ are worked out from the molar mass of the structure shown.

These compounds were tested on Mycobacterium tuberculosis (assay: Antimycobacterial activity against multidrug-resistant Mycobacterium tuberculosis by agar dilution method).
Type: functional
In short: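 MIC by agar dilution on Middlebrook 7H11 agar supplemented with OADC, following an NCCLS-like procedure, run in duplicate. The MDR-TB clinical isolate was resistant to isoniazid, rifampicin, ethambutol and ofloxacin.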
O=C(O)c1c(=O)c2cc([N+](=O)[O-])c(N3CCC(N4CCCCC4)CC3)cc2n2c1sc1ccccc12 was tested, and the MIC was 1.54 µM (≈ 0.78 µg/mL).
NNC(=O)c1ccncc1 [ISONIAZID] gave an MIC of 45.6 µM (≈ 6.25 µg/mL).
O=C(O)c1c(=O)c2cc(F)c(N3CCSCC3)cc2n2c1sc1ccccc12 was tested, and the MIC was 7.55 µM (≈ 3.13 µg/mL).
Work on CCN(CC)C(=O)C1CCCN(c2cc3c(cc2F)c(=O)c(C(=O)O)c2sc4ccccc4n23)C1 (centres undefined) yielded an MIC of 0.08 µM (≈ 0.0396 µg/mL).
COc1cc2c(cc1OC)CN(c1cc3c(cc1[N+](=O)[O-])c(=O)c(C(=O)O)c1sc4ccccc4n13)CC2 was tested, and the MIC was 2.93 µM (≈ 1.56 µg/mL).
Compound O=C(O)c1c(=O)c2cc(F)c(N3CCN(C(c4ccccc4)c4ccc(Cl)cc4)CC3)cc2n2c1sc1ccccc12 (centres undefined) has an MIC of 0.65 µM (≈ 0.389 µg/mL).
In the case of CC(C)(C)OC(=O)NC1C2CN(c3cc4c(cc3F)c(=O)c(C(=O)O)c3sc5ccccc5n34)CC21 (centres undefined), the MIC was 0.18 µM (≈ 0.0917 µg/mL).
For O=C(O)c1cn2c(n1)CN(c1cc3c(cc1[N+](=O)[O-])c(=O)c(C(=O)O)c1sc4ccccc4n13)CC2, the MIC was 0.77 µM (≈ 0.389 µg/mL).
In the case of CC(C)(C)NC(=O)C1c2ccccc2CCN1c1cc2c(cc1[N+](=O)[O-])c(=O)c(C(=O)O)c1sc3ccccc3n12 (centres undefined), the MIC was 5.49 µM (≈ 3.13 µg/mL).
Work on O=C(O)c1cn2c(n1)CN(c1cc3c(cc1F)c(=O)c(C(=O)O)c1sc4ccccc4n13)CC2 yielded an MIC of 0.39 µM (≈ 0.187 µg/mL).
O=C(O)c1c(=O)c2cc(F)c(N3CCC(N4CCCCC4)CC3)cc2n2c1sc1ccccc12 gave an MIC of 0.19 µM (≈ 0.0911 µg/mL).
CC(C)(C)OC(=O)NC1C2CN(c3cc4c(cc3[N+](=O)[O-])c(=O)c(C(=O)O)c3sc5ccccc5n34)CC21 (centres undefined) was tested, and the MIC was 0.73 µM (≈ 0.392 µg/mL).
For Cc1onc(-c2c(F)cccc2F)c1C(=O)N1CCN(c2cc3c(cc2F)c(=O)c(C(=O)O)c2sc4ccccc4n23)CC1, the MIC was 5.06 µM (≈ 3.13 µg/mL).
Compound O=C(O)c1c(=O)c2cc(F)c(N3CCC4(CC3)OCCO4)cc2n2c1sc1ccccc12 has an MIC of 0.86 µM (≈ 0.391 µg/mL).
Compound O=C(O)c1c(=O)c2cc(F)c(N3CCC(n4c(=O)[nH]c5cc(Cl)ccc54)CC3)cc2n2c1sc1ccccc12 has an MIC of 5.56 µM (≈ 3.13 µg/mL).
O=C(O)c1c(=O)c2cc([N+](=O)[O-])c(N3CCC(O)(c4ccc(Cl)cc4)CC3)cc2n2c1sc1ccccc12 was tested, and the MIC was 2.84 µM (≈ 1.56 µg/mL).
COc1c(N2CCNC(C)C2)c(F)cc2c(=O)c(C(=O)O)cn(C3CC3)c12 (centres undefined) [GATIFLOXACIN] was tested, and the MIC was 8.34 µM (≈ 3.13 µg/mL).
CCN(CC)C(=O)C1CCCN(c2cc3c(cc2[N+](=O)[O-])c(=O)c(C(=O)O)c2sc4ccccc4n23)C1 (centres undefined) showed an MIC of 0.75 µM (≈ 0.392 µg/mL).
O=C(O)c1c(=O)c2cc(F)c(N3CCC(O)(c4ccc(Cl)cc4)CC3)cc2n2c1sc1ccccc12 gave an MIC of 0.36 µM (≈ 0.188 µg/mL).
O=C(O)c1c(=O)c2cc([N+](=O)[O-])c(N3CCC4(CC3)OCCO4)cc2n2c1sc1ccccc12 gave an MIC of 0.39 µM (≈ 0.188 µg/mL).
Compound O=C(O)c1c(=O)c2cc(F)c(N3CCN(Cc4ccc5c(c4)OCO5)CC3)cc2n2c1sc1ccccc12 has an MIC of 5.89 µM (≈ 3.13 µg/mL).
Compound CC(C)(C)NC(=O)C1c2ccccc2CCN1c1cc2c(cc1F)c(=O)c(C(=O)O)c1sc3ccccc3n12 (centres undefined) has an MIC of 1.43 µM (≈ 0.777 µg/mL).
Work on O=C(O)c1c(=O)c2cc(F)c(N3CCN(C(=O)C4COc5ccccc5O4)CC3)cc2n2c1sc1ccccc12 (centres undefined) yielded an MIC of 5.59 µM (≈ 3.13 µg/mL).
With COc1cc2c(cc1OC)CN(c1cc3c(cc1F)c(=O)c(C(=O)O)c1sc4ccccc4n13)CC2 the MIC was 3.09 µM (≈ 1.56 µg/mL).
